Test results reported in the RNAGym collection of RNA variant scans (doi:10.1126/science.aae0568).
Fewer inactive variants are shown than the library holds.

B1: tRNA (parent)
chain: GUUCCGUUGGCGUAAUGGUAACGCGUCUCCCUCCUAAGGAGAAGACUGCGGGUUCGAGUCCCGUACGGAACG

Variants of: B1
Assay: yeast fitness relative to wild type (ratio to wild type); higher = fitter; tRNA-Arg(CCU), competitive growth, 37 C, YPD
Summary of the method: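 For this measurement, the tRNA-Arg(CCU) gene was varied by chemical synthesis at a 3% per-site mutation rate across 69 sites, and each variant was placed at the native genomic locus in Saccharomyces cerevisiae. The pooled strains went through a 24-hour competition in YPD at 37°C in six parallel replicates, with amplicons from start and end populations read by 100-nucleotide paired-end sequencing. Darwinian fitness relative to wild type followed from the change in each genotype's frequency. Genotypes needed ≥ 100 starting reads, and estimates < 0.5 were set to 0.5.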
With U2C A14G G18A U32A C66G the yeast fitness was at most 0.5. Variant C4G A69U A70C has a yeast fitness of 0.771. C5A U16G C27U C29U A36U G41A gave a yeast fitness of 0.589. Variant G10A C22G G58C has a yeast fitness of at most 0.5. C5U A36C showed a yeast fitness of 0.69. Variant U7G C30U G50C has a yeast fitness of at most 0.5. C27G C46A G51A gave a yeast fitness of 0.525. Variant C33A G38A A40C A43G G51C C61G has a yeast fitness of at most 0.5. C4G G17C A37U G58A C61A showed a yeast fitness of at most 0.5. Variant G6A C11U U13C C27G has a yeast fitness of 0.507. Variant A20U A36G C55U has a yeast fitness of 0.573. Work on G10C U32C A42C G68C yielded a yeast fitness of at most 0.5. A21C C24G A65C G67C gave a yeast fitness of 0.718. For A14C A43G, the yeast fitness was 0.628. In the case of C11U A42G G48A, the yeast fitness is reported as 0.678. Variant G48A C66G A70G has a yeast fitness of 0.632. C22G C27G C31G A57U showed a yeast fitness of at most 0.5. C30G A36C C49A C55A G63C A69C gave a yeast fitness of 0.608. In the case of C5U A15U C27G, the yeast fitness is reported as at most 0.5. U3A C22G C27G U59G A69G gave a yeast fitness of at most 0.5. Work on G17A C30G A45G yielded a yeast fitness of 0.584. C5U G25A A40C gave a yeast fitness of at most 0.5. C4A U8C G58A showed a yeast fitness of at most 0.5. For A14U A15G A21C, the yeast fitness was 0.536. Variant G9A C29U A43G G68U has a yeast fitness of 0.527. Work on C5U G6A C22U G25C yielded a yeast fitness of at most 0.5. In the case of U35C U54A, the yeast fitness is reported as at most 0.5. A21U U59C gave a yeast fitness of 0.672. In the case of A42G U54C, the yeast fitness is reported as 0.815. Variant C11A G18C C27A G48A U54C has a yeast fitness of 0.76. With U2G C30A C46G the yeast fitness was 0.666. C11U A45U A69C showed a yeast fitness of 0.874. Variant U8A U47C has a yeast fitness of 0.723. Variant G9C G17A U64C has a yeast fitness of at most 0.5. In the case of G17A C30U G63C A65C, the yeast fitness is reported as 0.529. G12A U28A C55G showed a yeast fitness of at most 0.5. Variant U7A G10A C33A A36C A69C has a yeast fitness of at most 0.5. A21G A40G showed a yeast fitness of 0.986. Variant C11G G12A C22A A36C C61G A69C has a yeast fitness of at most 0.5. Work on C11A C27U G41C A42G C60G yielded a yeast fitness of at most 0.5. U7C G17C U19C C24G G48C G51C U53C A57U C66U gave a yeast fitness of 0.575. G52C C66U showed a yeast fitness of 0.547. C27G G39A G67A showed a yeast fitness of 0.59. C34G A36C gave a yeast fitness of at most 0.5. Work on A14C C24G A45C U59C C61U yielded a yeast fitness of at most 0.5. C24G G48A A57G showed a yeast fitness of at most 0.5. C11G C34A G44A C46U G68A showed a yeast fitness of at most 0.5. With C4U C11G C34U C55A A65U A70G the yeast fitness was at most 0.5. For C4G U13A U54C, the yeast fitness was 0.548. Variant C22A U28A U47G has a yeast fitness of at most 0.5. Variant C4A U28A C31G A40U A65U G68C has a yeast fitness of at most 0.5. For U13A C22U A57U, the yeast fitness was at most 0.5. A20C A21U C27G U35G C46A A70C showed a yeast fitness of at most 0.5. Variant C11G A65U has a yeast fitness of 0.656. G18A G63A A69C showed a yeast fitness of 0.827. Variant C27U C31G A43C C49G G52C U59A has a yeast fitness of 0.54. In the case of U2G C31U U47G, the yeast fitness is reported as at most 0.5. With C5U C11U A36U C60A the yeast fitness was at most 0.5. Work on G9C C60G yielded a yeast fitness of 0.53. In the case of C5G C34A A37U G44A G51A C55A A57U, the yeast fitness is reported as at most 0.5. Variant C5A A21G C31G U53G has a yeast fitness of at most 0.5. Variant U8C C27U U35A U59C has a yeast fitness of at most 0.5. U35C G38A gave a yeast fitness of 0.891. Work on U8G U19C C46A yielded a yeast fitness of 0.853. Work on A15G G41C C49G C55U C61A yielded a yeast fitness of 0.638. Variant U3C C11A C27G C33A A43C C46A A70U has a yeast fitness of 0.528. In the case of A21C A36U C55U, the yeast fitness is reported as 0.626. With A14U G25A C27U C55G the yeast fitness was at most 0.5. Work on C5G A15U C30A C31A C49U C66G yielded a yeast fitness of at most 0.5. For G18A C29G C49G G63C, the yeast fitness was at most 0.5. Work on A14G C27A yielded a yeast fitness of 0.916. Variant U19C C24U C61U has a yeast fitness of 0.787. U3A C24U C30U showed a yeast fitness of at most 0.5. With G18C A36U C61A G63C the yeast fitness was at most 0.5. With A20C U28C C30A G44C A45G C55A the yeast fitness was at most 0.5. With A15G C60A the yeast fitness was 0.687. For A20G C49G U59A, the yeast fitness was 0.556. In the case of G18A A20U C29G A37U G48A, the yeast fitness is reported as at most 0.5. In the case of A43U G48C, the yeast fitness is reported as 0.922. U7A U19G C60G gave a yeast fitness of at most 0.5. For C24A A43U G52A, the yeast fitness was at most 0.5. With C11U A37G G52C A70U the yeast fitness was at most 0.5. Variant C24U C31A A57C has a yeast fitness of 0.704. C4A G10C G63C A69U showed a yeast fitness of at most 0.5.
